Test results: ChEMBL document CHEMBL2010714, “Radical-regulating and antiviral properties of ascorbic acid and its derivatives” (Bioorg Med Chem Lett, 2012)

Legend:
[1] = Cytotoxicity against human RD cells assessed maximun non-toxic concentration; type: cell-based
In short: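 Maximum non-toxic concentration determined in uninfected human RD cell culture after 72 h incubation with compound.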

Human alphaherpesvirus 1 = assay: Antiviral activity against Herpes simplex virus type 1 infected in human RD cells assessed as inhibition of virus-induced cytopathic effect; type: functional, organism-based; details: Human alphaherpesvirus 1, RD
In short: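 Human RD cells infected with HSV-1. Cytopathic-effect method. Activity criterion: reduction in virus titer with test compound versus untreated infected control. EC50 and EC90 taken as concentrations suppressing virus replication by 50% and 90%. Maximum non-toxic concentration determined separately in uninfected cultures after 72 h incubation.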

[2] = Selectivity ratio of MNTD for human RD cells to EC50 for HSV1; type: ADME, cell-based
In short: (§1)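 HSV-1-infected human RD cells were assessed by cytopathic effect. Virus titer reduction relative to untreated control gave concentrations suppressing replication by 50% and 90% (EC50, EC90). Maximum non-toxic concentration was found in uninfected RD cells after 72 h. The ratio divides MNTC by EC50 or EC90.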

[3] = Selectivity ratio of MNTD for human RD cells to EC90 for HSV1; type: ADME, cell-based; in short: as §1

| SMILES | MNTC [1] [mM] | EC50 (Human alphaherpesvirus 1) [µM] | EC90 (Human alphaherpesvirus 1) [µM] | selectivity ratio [2] | selectivity ratio [3] |
| --- | --- | --- | --- | --- | --- |
| COC1=C(OC)[C@@H]([C@@H](O)CO)OC1=O | 1.96 | 1810 | 3280 | 1.1 | 0.6 |
| CCCCCCCCCCCCCCCC(=O)OC[C@H](O)[C@H]1OC(=O)C(O[C@H]2O[C@H](CO)[C@@H](O)[C@H](O)[C@H]2O)=C1O | 0.0868 | 4.5 | 6.2 | 19.2 | 13.9 |
| COC1=C(OC)[C@@H]([C@@H]2COC(C)(C)O2)OC1=O | 1.64 | > 1640 |  | < 1 |  |
| CCCCCCCCCCCCCCCC(=O)OC[C@H](O)[C@H]1OC(=O)C(O)=C1O [ASCORBYL PALMITATE] | 0.24 | > 240 |  | < 1 |  |
| O=C1O[C@H]([C@@H](O)CO)C(O)=C1O [ASCORBIC ACID] | 2.27 | > 2270 |  | < 1 |  |
| O=C1O[C@H]([C@@H](O)CO)C(O)=C1O[C@H]1O[C@H](CO)[C@@H](O)[C@H](O)[C@H]1O | 1.18 | 16.3 | 26.9 | 72.7 | 43.9 |
